The list is not random: actives were taken first. Their share in the collection is about 4.7%.
NR3A LBD binder: binders of NR3A ligand-binding domain, primary screen, biophysical, differential scanning fluorimetry, uHTS; Tm shift relative to glycine control, % at 25 µM; Glutamate receptor ionotropic, NMDA 3A (GRIN3A) ligand-binding domain; NR3A LBD differential scanning fluorimetry, Tm shift; 0% = protein alone, 100% = glycine-bound protein; 340,000 tested, 2.5% active;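 active = melting temperature shift of at least 10% of the positive control shift, at one fixed dose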
MT1-MMP act inh: blockers of MT1-MMP proenzyme processing, primary screen, HT1080 RFP-PRO-GFP cells, GFP/RFP fluorescence. GFP/RFP ratio fluorescence, overnight; percent of plate control window, DMSO zero. GFP/RFP ratio change, % at 20 µM. 360,000 tested, 0.061% active;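 active = GFP/RFP ratio change of at least 30% with cell ATP level not reduced by more than half and red fluorescence within 50% of control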
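Assay system: HT1080 cells carrying an RFP-PRO-GFP reporter | Dosing: Single dose of 20 µM compound, 1% DMSO final | Incubation: Cells overnight before dosing, compound overnight, 37 °C, 5% CO2 | Evaluation: GFP/RFP fluorescence ratio | Control set: DMSO and RFP-L50D-GFP cell wells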
ADAM10 inh: human ADAM10 inhibitors, primary screen, biochemical, QFRET, HTS; Disintegrin and metalloproteinase domain-containing protein 10 (Homo sapiens), O14672; recombinant ADAM10, EDANS/DABCYL FRET peptide cleavage, 3 h; inhibition, % at 7 µM; 370,000 tested, 0.62% active; AID 720582, 2013;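 active = inhibition above a per-campaign cutoff equal to the mean of compounds falling between control-based bounds plus 3 SD, cut at about 20% in these data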
Target sequence (O14672 214-748 limits assumed): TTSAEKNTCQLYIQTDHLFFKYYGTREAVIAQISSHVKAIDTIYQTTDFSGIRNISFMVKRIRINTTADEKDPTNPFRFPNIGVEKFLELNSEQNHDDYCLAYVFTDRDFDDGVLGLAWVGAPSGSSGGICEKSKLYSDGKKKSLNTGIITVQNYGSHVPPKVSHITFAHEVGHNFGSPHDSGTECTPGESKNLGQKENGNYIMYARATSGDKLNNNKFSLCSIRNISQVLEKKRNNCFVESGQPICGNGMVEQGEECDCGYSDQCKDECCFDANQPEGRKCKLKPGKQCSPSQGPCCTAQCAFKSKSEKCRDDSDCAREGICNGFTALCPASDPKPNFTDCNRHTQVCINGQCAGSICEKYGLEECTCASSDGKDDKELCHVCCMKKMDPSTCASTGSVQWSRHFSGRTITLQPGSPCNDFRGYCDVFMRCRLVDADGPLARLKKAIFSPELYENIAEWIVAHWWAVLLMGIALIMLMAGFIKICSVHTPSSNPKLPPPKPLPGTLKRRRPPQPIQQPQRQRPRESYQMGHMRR
MPTP inh: mitochondrial permeability transition pore inhibitors, primary screen, biochemical, isolated mouse mitochondria, absorbance | Ca2+ swelling absorbance, 30 min | inhibition, % at 10 µM | 360,000 tested, 1.4% active | AID 602449, 2012;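 active = inhibition of 50% or more, scaled per plate between neutral and stimulator controls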
SKN-1 inh: suppressors of acrylamide-induced Pgst-4::GFP reporter in worms, primary screen, SKN-1 inhibitor project, whole organism, uHTS, GFP/RFP fluorescence ratio, strain VP596. C. elegans VP596 Pgst-4::GFP/RFP ratio, 24 h. inhibition, % at 21.8 µM. 360,000 tested, 0.49% active;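 active = interference check ratio from 0.5 to 1.5 plus GFP to RFP signal ratio inhibition reaching or exceeding a fixed threshold, cut at about 30% in these data, passing the limit was not always enough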
ADAM17 inh: ADAM17 inhibitors, primary screen, biochemical, QFRET; recombinant ADAM17, EDANS/DABCYL FRET peptide cleavage; inhibition, % at 6.95 µM; 370,000 tested, 0.83% active; AID 720648, 2013;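 active = inhibition above the mean of compounds lying between control limits plus 3 SD, set per campaign, cut at about 8.5% in these data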
ADAM10 confirm: human ADAM10 inhibitors, confirmation, biochemical, QFRET, triplicate | shares compounds with ADAM10 inh | ADAM10 QFRET peptide cleavage, EDANS fluorescence | inhibition, % at 6.95 µM | 2,100 tested, 1% active;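 active = inhibition above about 20% chosen separately for each screening run, limit read from the data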
ADAM17 ctr: ADAM17 inhibitors, counter-screen for ADAM10 exosite inhibitor project, biochemical, QFRET, high throughput; shares compounds with ADAM10 inh; ADAM17 QFRET peptide cleavage, EDANS fluorescence; inhibition, % at 6.95 µM; 2,100 tested, 0.5% active; AID 743214, 2013;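 active = mean triplicate inhibition above the solvent-only control wells' mean plus 3 SD, cut at about 12% in these data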
ADAM10 counter: ADAM10 inhibitors, counter-screen for ADAM17 exosite inhibitor project, biochemical, FRET, human ADAM10 | shares compounds with ADAM17 inh | recombinant ADAM10, EDANS/DABCYL FRET peptide cleavage, 3 h | inhibition, % at 6.95 µM | 2,900 tested, 47% active | AID 743256, 2014;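 active = mean inhibition over the triplicate runs exceeds the activity threshold set in the earlier primary screen, cut at about 20% in these data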
ADAM17 confirm: ADAM17 inhibitors, hit retest, confirmation, biochemical, QFRET peptide cleavage. inhibition, % at 6.95 µM. 2,900 tested, 65% active. shares compounds with ADAM17 inh. recombinant ADAM17, EDANS/DABCYL QFRET peptide cleavage. AID 743257, 2014;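 active = mean inhibition across replicates above the hit cutoff set in the primary screen, cut at about 8.5% in these data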
Hits are given with their value; – = inactive; · = not tested or not shown.

SMILES | NR3A LBD binder | MT1-MMP act inh | ADAM10 inh | MPTP inh | SKN-1 inh | ADAM17 inh | ADAM10 confirm | ADAM17 ctr | ADAM10 counter | ADAM17 confirm
CC(C)(C)NC(=O)CSc1nc2ccc(NC(=O)CSc3nnnn3Cc3ccccc3)cc2s1 | – | – | 24.6 | – | – | 9.8 | – | – | 22.3 | 14.1
CCOC(=O)[C@]12CCCC=C1N(Cc1cccc3ccccc13)C(=O)[C@H](CC(=O)NCc1cccs1)C2 | · | – | 27 | – | – | 10 | – | – | 26 | 16
O=S(=O)(c1ccccc1)N(CC(F)(F)F)c1ccc(C(O)(C(F)(F)F)C(F)(F)F)cc1 | · | – | 49 | – | – | 22 | – | – | 37 | 22
CCOc1cc(-c2nc(-c3ccccc3)c(-c3cc([N+](=O)[O-])ccc3C)[nH]2)ccc1O | – | – | 31 | – | – | 12 | – | – | 21 | 12
O=S1(=O)c2c(F)cccc2OC(COCc2ccccc2)CN1C1CCCC1 (configuration not stated) | – | – | – | – | – | – | · | · | · | ·
CCN(c1ccccc1)S(=O)(=O)c1ccc(Cl)c(NC(=O)COC(=O)c2ccc(O)cc2)c1 | 16.3 | – | 20.1 | – | – | – | – | – | · | ·
Cc1cccn2c(=O)c(C=C(C#N)C#N)c(N3CCN(c4ccccc4)CC3)nc12 | – | – | – | – | – | – | · | · | · | ·
CC(C)(C)c1ccc2c(c1)OC(C(=O)N/N=C\c1ccccn1)CO2 (configuration not stated) | – | – | 20.5 | – | – | 11.8 | – | – | – | –
Cc1cccc(C)c1N(CC(=O)Nc1cc(Cl)ccc1Oc1ccccc1)S(C)(=O)=O | – | – | 30 | – | – | 8.8 | – | – | 26 | 16
O=[N+]([O-])c1ccc(NCc2ccccn2)nc1 | – | – | – | – | – | – | · | · | · | ·
CCOc1ccc(S(=O)(=O)N2CCCCC2)cc1NC(=O)CN1C(=O)NC(C)(c2ccccc2)C1=O (configuration not stated) | – | – | – | – | – | – | · | · | · | ·
CC(=O)c1ccc(N=Nc2ccc(C)cc2)cc1 | – | – | – | – | – | – | · | · | · | ·
O=C(Nc1c(F)c(F)c(F)c(F)c1F)OC[C@@H]1CSCCS(=O)(=O)N1 | · | · | – | · | · | – | · | · | · | ·
CCC(C)NC(=O)c1cc2cc3ccc(OC)cc3nc2o1 (configuration not stated) | – | – | – | – | – | – | · | · | · | ·
O=C(N/N=C/c1cccs1)c1cc(-c2cccc3ccccc23)n[nH]1 | – | – | – | – | – | – | · | · | · | ·
CC(C)C[C@H](NC(=O)c1nc[nH]c1C(=O)NCCCCCNC(=O)OC(C)(C)C)C(=O)OCc1ccccc1 | – | – | 29 | – | – | 14 | – | – | 42 | 21
CCOc1ccccc1CN1CCNC(=O)C1CC(=O)NCCN1CCOC1=O (configuration not stated) | – | – | – | – | – | – | · | · | · | ·
Cc1ccc(S(=O)(=O)NC(C)C(=O)Nc2cccc([N+](=O)[O-])c2)cc1 (configuration not stated) | – | – | – | – | – | – | · | · | · | ·
CC(/C=C1\SC(=O)N(CC(=O)Nc2cccc(O)c2)C1=O)=C\c1ccccc1 | 18.5 | – | 28.6 | – | – | 13.0 | – | – | 23.5 | 14.6
COc1cc(C(=O)Nc2ccc(S(=O)(=O)N3CCc4ccccc43)cc2)cc(OC)c1OC | – | – | 26.5 | – | – | 10.8 | – | – | 25.8 | 16.4
C=CCC[C@@H](Cc1ccc(F)cc1)C(=O)OC[C@@H](NC(=O)[C@@H](CC=C)CC(=O)N[C@@H](CO)Cc1ccccc1)C(C)(C)C | – | – | 20.6 | – | – | – | – | – | · | ·
C=CCn1c(COc2ccccc2)nnc1SCC(=O)Nc1ccc(Oc2ccccc2)cc1 | · | · | 21 | · | · | – | – | – | · | ·
COc1cc(S(=O)(=O)N(CCc2ccccc2)Cc2cccs2)ccc1-n1cnnn1 | – | – | – | – | – | – | · | · | · | ·
Cc1ccc(C(=O)Nc2nnc(NC(=S)Nc3ccccc3)s2)cc1 | 32 | – | 24 | – | – | 9.2 | – | – | – | –
Cc1ccccc1C(=O)Nc1nnc(CC(=O)N/N=C/c2ccncc2)s1 | – | – | – | – | – | – | · | · | · | ·
SMILES | NR3A LBD binder | MT1-MMP act inh | ADAM10 inh | MPTP inh | SKN-1 inh | ADAM17 inh | ADAM10 confirm | ADAM17 ctr | ADAM10 counter | ADAM17 confirm
CC(CCc1ccc(O)cc1)NC(c1ccccc1)c1ccc(Cl)cc1 (configuration not stated) | – | – | 27.9 | – | – | 12.1 | – | – | 28.7 | 24.2
NC(=O)CN1CCOCCOCCOCCOCCOCC1 | – | – | – | – | – | – | · | · | · | ·
CCOC(=O)c1c(CN(CC)CC)n(C)c2cc(Br)c(O)cc12 | – | – | – | – | – | – | · | · | · | ·
CCOC(=O)C1CCC(CNCc2ccccc2C)CC1 (configuration not stated) | – | – | – | – | – | – | · | · | · | ·
O=C(COc1ccc2c3c(c(=O)oc2c1)CCC3)NC(Cc1ccc(Cl)cc1)C(=O)O (configuration not stated) | – | – | – | – | – | – | · | · | · | ·
CC(C)(C)S(=O)N1Cc2cc(C(=O)NCc3ccc4c(c3)OCO4)nc(-c3cccc(-c4ccccc4)c3)c2[C@@H]1CCO (some centres not stated) | · | – | 26.0 | – | – | 9.2 | – | – | – | 9.3
COc1ccc(Nc2nc(N)nc(CSC(=S)N3CCN(c4ccccc4)CC3)n2)cc1 | – | – | 23 | – | – | 12 | – | – | 26 | 14

Screens: PubChem, several laboratories
